Reference: article PMC4838375 (Nucleic Acids Research, 2016)

Experiment: 15N relaxation, tumbling correlation time
Format: physicochemical, murine
Conditions: 15N relaxation (R2/R1), free protein, 600 MHz, 295 K
Summary of the method: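 Uniformly ¹⁵N-labelled domain expressed in E. coli BL21(DE3) on ¹⁵NH₄Cl minimal medium. Typical sample 0.3–0.4 mM in 20 mM sodium phosphate pH 6.3, 0.15 M NaCl, 2 mM DTT, 50 μM ZnCl₂. R1 sampled at 13 delays (50–2000 ms), R2 at 11 (12–244 ms), with heating compensation, random order and 2.5 s recovery. Duplicates fitted to two-parameter exponentials. τc from R2/R1, using non-overlapped residues with hetNOE > 0.65.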

B1: PHDVC5HCHNSD1: Murine NSD1 PHDvC5HCH (Glu2117–Asp2207), tandem domain, human residue numbering Glu2116–Asp2206 (protein, UniProt O88491 2117-2207, looked up, fragment)
chain: REYVPPTATSPPSPGTQPKEQSSEMATQGPKKSDQPPTDATQLLPLSKKALTGSCQRPLLPERPPERTDSSSHLLDRIRDLAGSGTKSQSL
Q: With B1 as the molecule, how does the “correlation time (free)” value read?
A: The value was 7.96±0.41 ns.
